Assay results as given in ChEMBL document CHEMBL5058577, “EUbOPEN Chemogenomics Library 2 (Multiplex)” (2022).

Test system: U2OS
Assay: Multiplex assay against U2OS
Type: toxicity, cell-based
Conditions: human
Outline: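 Cells stained live at seeding with Hoechst33342, BioTracker Green Microtubule Cytoskeleton Dye, MitoTracker Red and Annexin V Alexa Fluor 680 were imaged on a CQ1 microscope at 37°C and 5% CO2 after compound addition. Their classification by CellPathfinder machine-learning gating ran from Hoechst high-intensity objects versus normal cells, to healthy, pyknosed or fragmented nuclei among normal cells, to mitotic or apoptotic among pyknosed cells. Tubulin, mitochondrial-mass and membrane-permeability phenotypes are per cents of healthy-nucleus cells.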

[1] = 12 h, 1 µM, compound concentration 1 uM, replicate 1
[2] = 12 h, 1 µM, compound concentration 1 uM, replicate 2
[3] = 12 h, 10 µM, compound concentration 10 uM, replicate 1
[4] = 12 h, 10 µM, compound concentration 10 uM, replicate 2
[5] = 24 h, 1 µM, compound concentration 1 uM, replicate 1
[6] = 24 h, 1 µM, compound concentration 1 uM, replicate 2
[7] = 24 h, 10 µM, compound concentration 10 uM, replicate 1
[8] = 24 h, 10 µM, compound concentration 10 uM, replicate 2
[9] = 48 h, 1 µM, compound concentration 1 uM, replicate 1
[10] = 48 h, 1 µM, compound concentration 1 uM, replicate 2
[11] = 48 h, 10 µM, compound concentration 10 uM, replicate 1
[12] = 48 h, 10 µM, compound concentration 10 uM, replicate 2

## O=C1COc2nccc(-c3ccccc3F)c2CN1Cc1cc(C(F)(F)F)cc(C(F)(F)F)c1
[1]
  Population Apoptotic (%): 52%
  Population Fragmented Nuclei (%): 19%
  Population Healthy Nuclei (%): 72%
  Population Hoechst High Intensity Objects (%): 4%
  Population Membrane Permeable-Phenotype (%): 6%
  Population Mitochondria Different-Phenotype (%): 2%
  Population Mitotic Cells (%): 47%
  Population Normal (%): 95%
  Population Pyknosed Nuclei (%): 8%
  Population Tubulin-Different-Phenotype (%): 4%
  Total Cell Count: 252
[2]
  Population Apoptotic (%): 77%
  Population Fragmented Nuclei (%): 23%
  Population Healthy Nuclei (%): 67%
  Population Hoechst High Intensity Objects (%): 2%
  Population Membrane Permeable-Phenotype (%): 15%
  Population Mitochondria Different-Phenotype (%): 9%
  Population Mitotic Cells (%): 22%
  Population Normal (%): 97%
  Population Tubulin-Different-Phenotype (%): 11%
  Total Cell Count: 108
[3]
  Population Apoptotic (%): 70%
  Population Fragmented Nuclei (%): 36%
  Population Healthy Nuclei (%): 47%
  Population Hoechst High Intensity Objects (%): 3%
  Population Membrane Permeable-Phenotype (%): 25%
  Population Mitochondria Different-Phenotype (%): 27%
  Population Mitotic Cells (%): 29%
  Population Normal (%): 96%
  Population Pyknosed Nuclei (%): 16%
  Population Tubulin-Different-Phenotype (%): 25%
  Total Cell Count: 200
[4]
  Population Apoptotic (%): 100%
  Population Fragmented Nuclei (%): 16%
  Population Healthy Nuclei (%): 76%
  Population Hoechst High Intensity Objects (%): 5%
  Population Membrane Permeable-Phenotype (%): 17%
  Population Mitochondria Different-Phenotype (%): 23%
  Population Mitotic Cells (%): 0%
  Population Normal (%): 94%
  Population Pyknosed Nuclei (%): 7%
  Population Tubulin-Different-Phenotype (%): 13%
  Total Cell Count: 112
[5]
  Population Apoptotic (%): 86%
  Population Fragmented Nuclei (%): 17%
  Population Healthy Nuclei (%): 74%
  Population Hoechst High Intensity Objects (%): 3%
  Population Membrane Permeable-Phenotype (%): 8%
  Population Mitochondria Different-Phenotype (%): 3%
  Population Mitotic Cells (%): 13%
  Population Normal (%): 96%
  Population Pyknosed Nuclei (%): 8%
  Population Tubulin-Different-Phenotype (%): 3%
  Total Cell Count: 291
[6]
  Population Apoptotic (%): 83%
  Population Fragmented Nuclei (%): 18%
  Population Healthy Nuclei (%): 76%
  Population Hoechst High Intensity Objects (%): 4%
  Population Membrane Permeable-Phenotype (%): 12%
  Population Mitochondria Different-Phenotype (%): 7%
  Population Mitotic Cells (%): 16%
  Population Normal (%): 95%
  Population Pyknosed Nuclei (%): 5%
  Population Tubulin-Different-Phenotype (%): 5%
  Total Cell Count: 121
[7]
  Population Apoptotic (%): 58%
  Population Fragmented Nuclei (%): 36%
  Population Healthy Nuclei (%): 43%
  Population Hoechst High Intensity Objects (%): 5%
  Population Membrane Permeable-Phenotype (%): 21%
  Population Mitochondria Different-Phenotype (%): 22%
  Population Mitotic Cells (%): 41%
  Population Normal (%): 94%
  Population Pyknosed Nuclei (%): 19%
  Population Tubulin-Different-Phenotype (%): 17%
  Total Cell Count: 210
[8]
  Population Apoptotic (%): 100%
  Population Fragmented Nuclei (%): 21%
  Population Healthy Nuclei (%): 70%
  Population Membrane Permeable-Phenotype (%): 13%
  Population Mitochondria Different-Phenotype (%): 19%
  Population Mitotic Cells (%): 0%
  Population Pyknosed Nuclei (%): 8%
  Population Tubulin-Different-Phenotype (%): 7%
  Total Cell Count: 126
[9]
  Population Apoptotic (%): 84%
  Population Fragmented Nuclei (%): 16%
  Population Healthy Nuclei (%): 74%
  Population Hoechst High Intensity Objects (%): 3%
  Population Membrane Permeable-Phenotype (%): 5%
  Population Mitochondria Different-Phenotype (%): 3%
  Population Mitotic Cells (%): 15%
  Population Normal (%): 96%
  Population Pyknosed Nuclei (%): 9%
  Population Tubulin-Different-Phenotype (%): 3%
  Total Cell Count: 425
[10]
  Population Apoptotic (%): 76%
  Population Fragmented Nuclei (%): 19%
  Population Healthy Nuclei (%): 69%
  Population Membrane Permeable-Phenotype (%): 8%
  Population Mitochondria Different-Phenotype (%): 5%
  Population Mitotic Cells (%): 23%
  Population Pyknosed Nuclei (%): 10%
  Total Cell Count: 166
[11]
  Population Apoptotic (%): 61%
  Population Fragmented Nuclei (%): 35%
  Population Healthy Nuclei (%): 46%
  Population Hoechst High Intensity Objects (%): 4%
  Population Membrane Permeable-Phenotype (%): 20%
  Population Mitochondria Different-Phenotype (%): 17%
  Population Mitotic Cells (%): 38%
  Population Normal (%): 95%
  Population Pyknosed Nuclei (%): 17%
  Population Tubulin-Different-Phenotype (%): 11%
  Total Cell Count: 236
[12]
  Population Apoptotic (%): 85%
  Population Fragmented Nuclei (%): 25%
  Population Healthy Nuclei (%): 60%
  Population Membrane Permeable-Phenotype (%): 12%
  Population Mitochondria Different-Phenotype (%): 12%
  Population Mitotic Cells (%): 14%
  Population Pyknosed Nuclei (%): 14%
  Population Tubulin-Different-Phenotype (%): 3%
  Total Cell Count: 151
